Results as given in ChEMBL document CHEMBL2073884, “Functional characterization of pH-sensitive organic anion transporting polypeptide OATP-B in human” (J Pharmacol Exp Ther, 2004).

What was measured:
Type in all cases: functional, cell-based
[1] = target: T1, Solute carrier organic anion transporter family member 2B1 (Homo sapiens, UniProt O94956); assay: TP_TRANSPORTER: uptake (pH 7.4) of Lactate at a concentration of 1.91 u M in OATP-B-expressing HEK293 cells; settings: hek293, pH 7.4, 1.91 µM
T1 sequence (O94956 whole entry): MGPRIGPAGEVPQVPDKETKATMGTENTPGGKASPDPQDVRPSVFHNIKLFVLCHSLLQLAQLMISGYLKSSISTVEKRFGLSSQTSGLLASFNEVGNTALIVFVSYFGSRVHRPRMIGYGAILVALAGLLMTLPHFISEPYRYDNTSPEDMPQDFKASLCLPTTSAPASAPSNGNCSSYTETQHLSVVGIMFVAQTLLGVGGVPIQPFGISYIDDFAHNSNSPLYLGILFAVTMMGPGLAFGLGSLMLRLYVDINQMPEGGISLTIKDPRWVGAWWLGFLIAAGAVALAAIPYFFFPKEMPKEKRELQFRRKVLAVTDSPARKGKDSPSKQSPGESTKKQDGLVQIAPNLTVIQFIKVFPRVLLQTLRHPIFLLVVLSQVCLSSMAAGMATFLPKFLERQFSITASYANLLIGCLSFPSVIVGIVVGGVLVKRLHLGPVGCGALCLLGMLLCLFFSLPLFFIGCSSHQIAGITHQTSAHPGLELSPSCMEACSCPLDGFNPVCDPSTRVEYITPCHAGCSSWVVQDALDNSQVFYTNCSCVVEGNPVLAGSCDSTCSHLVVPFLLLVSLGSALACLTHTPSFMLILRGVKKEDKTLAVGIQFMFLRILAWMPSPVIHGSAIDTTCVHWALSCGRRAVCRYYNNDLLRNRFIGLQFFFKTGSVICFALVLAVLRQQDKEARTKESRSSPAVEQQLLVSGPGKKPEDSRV
Summary of the method: (§1)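 HEK293 cells transiently transfected with pcDNA3/OATP-B (calcium phosphate) or empty vector were used 40-48 h later. Suspensions were preincubated 20 min at 37°C in HEPES saline (pH 7.4), then incubated 10 min in MES/Tris-buffered uptake medium (pH 5.0 or 7.4). Cells were separated by silicone-oil centrifugal filtration. Uptake was inulin-corrected, expressed as µL/mg protein, and mock-subtracted; n=3-4.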

[2] = target: T1, Solute carrier organic anion transporter family member 2B1; assay: TP_TRANSPORTER: uptake (pH 5.0) of Lactate at a concentration of 1.91 u M in OATP-B-expressing HEK293 cells; settings: hek293, pH 5, 1.91 µM; summary of the method: as §1
[3] = target: T1, Solute carrier organic anion transporter family member 2B1; assay: TP_TRANSPORTER: uptake (pH 7.4) of Estradiol-17beta-D-glucuronide at a concentration of 5.72 nM in OATP-B-expressing HEK293 cells; settings: hek293, pH 7.4, 0.00572 µM
Summary of the method: (§2)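 HEK293 cells transiently transfected with OATP-B cDNA (calcium phosphate) or vector alone (mock), used 40-48 h later as suspensions. Preincubated 20 min at 37°C in HEPES buffer pH 7.4, then incubated with radiolabeled compound in uptake medium pH 5.0 or 7.4. DHEAS was taken up for 5 min; estradiol-17ß-glucuronide for 10 min. Cells separated by silicone oil/paraffin centrifugal filtration and counted by scintillation. Uptake (µL/mg protein) corrected for [14C]inulin adsorption; mock subtracted; n=3 or 4.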

[4] = target: T1, Solute carrier organic anion transporter family member 2B1; assay: TP_TRANSPORTER: uptake (pH 5.0) of Estradiol-17beta-D-glucuronide at a concentration of 5.72 nM in OATP-B-expressing HEK293 cells; settings: hek293, pH 5, 0.00572 µM; summary of the method: as §2
[5] = target: T1, Solute carrier organic anion transporter family member 2B1; assay: TP_TRANSPORTER: uptake (pH 7.4) of Estrone-3-sulfate at a concentration of 5.43 nM in OATP-B-expressing HEK293 cells; settings: hek293, pH 7.4, 0.00543 µM
Summary of the method: (§3)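 OATP-B- or vector-transfected HEK293 cells were harvested 40-48 h after transfection and preincubated 20 min at 37°C in pH 7.4 HEPES saline. [3H]estrone-3-sulfate uptake was run for 1 min in uptake medium at pH 5.0 or 7.4 and stopped by silicone-oil centrifugal filtration. Radioactivity was counted by scintillation, corrected for [14C]inulin adsorption and given as µL/mg protein. Mock uptake was subtracted; n=3-4.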

[6] = target: T1, Solute carrier organic anion transporter family member 2B1; assay: TP_TRANSPORTER: uptake (pH 5.0) of Estrone-3-sulfate at a concentration of 5.43 nM in OATP-B-expressing HEK293 cells; settings: hek293, pH 5, 0.00543 µM; summary of the method: as §3
[7] = target: T1, Solute carrier organic anion transporter family member 2B1; assay: TP_TRANSPORTER: uptake (pH 7.4) of Fexofenadine at a concentration of 10 u M in OATP-B-expressing HEK293 cells; settings: hek293, pH 7.4, 10 µM
Summary of the method: (§4)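 Transiently transfected OATP-B or mock HEK293 cells were preincubated 20 min at 37°C (pH 7.4), then exposed for 30 min to uptake medium at pH 5.0 or 7.4. Pellets were collected through silicone oil, sonicated, extracted in 50% methanol, dried and quantified by HPLC (ODS column, fluorescence ex 240/em 290 nm). Results are µL/mg protein after mock subtraction; n=3-4.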

[8] = target: T1, Solute carrier organic anion transporter family member 2B1; assay: TP_TRANSPORTER: uptake (pH 5.0) of Fexofenadine at a concentration of 10 u M in OATP-B-expressing HEK293 cells; settings: hek293, pH 5, 10 µM; summary of the method: as §4
[9] = target: T1, Solute carrier organic anion transporter family member 2B1; assay: TP_TRANSPORTER: uptake (pH 7.4) of Dehydroepiandrosterone-3-sulfate at a concentration of 2.98 nM in OATP-B-expressing HEK293 cells; settings: hek293, pH 7.4, 0.00298 µM; summary of the method: as §2
[10] = target: T1, Solute carrier organic anion transporter family member 2B1; assay: TP_TRANSPORTER: uptake (pH 5.0) of Dehydroepiandrosterone-3-sulfate at a concentration of 2.98 nM in OATP-B-expressing HEK293 cells; settings: hek293, pH 5, 0.00298 µM; summary of the method: as §2
[11] = target: T1, Solute carrier organic anion transporter family member 2B1; assay: TP_TRANSPORTER: uptake (pH 7.4) of Pravastatin at a concentration of 14.7 u M in OATP-B-expressing HEK293 cells; settings: hek293, pH 7.4, 14.7 µM; summary of the method: as §1
[12] = target: T1, Solute carrier organic anion transporter family member 2B1; assay: TP_TRANSPORTER: uptake (pH 5.0) of Pravastatin at a concentration of 14.7 u M in OATP-B-expressing HEK293 cells; settings: hek293, pH 5, 14.7 µM; summary of the method: as §1
[13] = substrate: C[C@]12CC[C@@H]3c4ccc(OS(=O)(=O)O)cc4CC[C@H]3[C@@H]1CCC2=O; assay: TP_TRANSPORTER: uptake (pH 7.4) in OATP-B-expressing HEK293 cells
Summary of the method: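 OATP-B- or mock-transfected HEK293 suspensions. Preincubated 20 min at 37°C at pH 7.4, then substrate uptake in medium at pH 7.4 (Tris-adjusted). Uptake was separated by centrifugal filtration through oil and measured by scintillation, or by HPLC-fluorescence for fexofenadine. Expressed as cell-to-medium ratio (µL/mg protein), corrected by [14C]inulin space; OATP-B-specific = transfected minus mock; n=3 or 4.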

[14] = substrate: CC[C@H](C)C(=O)O[C@H]1C[C@H](O)C=C2C=C[C@H](C)[C@H](CC[C@@H](O)C[C@@H](O)CC(=O)O)[C@H]21; assay: (§5) TP_TRANSPORTER: uptake (pH 5.0) in OATP-B-expressing HEK293 cells
[15] = substrate: C[C@]12CC[C@@H]3c4ccc(OS(=O)(=O)O)cc4CC[C@H]3[C@@H]1CCC2=O; assay: as §5

Q: C[C@@H](O)C(=O)O [D-LACTIC ACID] was tested. Which Activity [1] did it give?
A: is not a substrate [-]

Q: And the Activity [2]?
A: is not a substrate [-]

Q: C[C@]12CC[C@@H]3c4ccc(O)cc4CC[C@H]3[C@@H]1CC[C@@H]2O[C@@H]1O[C@H](C(=O)O)[C@@H](O)[C@H](O)[C@H]1O [ESTRADIOL 17B GLUCURONIDE] was tested. Which Activity [3] did it give?
A: is not a substrate [-]

Q: And the Activity [4]?
A: is not a substrate [-]

Q: C[C@]12CC[C@@H]3c4ccc(OS(=O)(=O)O)cc4CC[C@H]3[C@@H]1CCC2=O [ESTRONE SULFURIC ACID] was tested. Which Activity [5] did it give?
A: substrate [+]

Q: What about the Activity [6] of the same molecule?
A: substrate [+]

Q: What does the source list for CC(C)(C(=O)O)c1ccc(C(O)CCCN2CCC(C(O)(c3ccccc3)c3ccccc3)CC2)cc1 (stereo not given) [FEXOFENADINE]?
A: Activity [7]: substrate [+]; Activity [8]: substrate [+]

Q: C[C@]12CC[C@H](OS(=O)(=O)O)CC1=CC[C@@H]1[C@@H]2CC[C@]2(C)C(=O)CC[C@@H]12 [PRASTERONE SULFURIC ACID] was tested. Which Activity [9] did it give?
A: substrate [+]

Q: What about the Activity [10] of the same molecule?
A: substrate [+]

Q: What does the source list for CC[C@H](C)C(=O)O[C@H]1C[C@H](O)C=C2C=C[C@H](C)[C@H](CC[C@@H](O)C[C@@H](O)CC(=O)O)[C@H]21 [PRAVASTATIN]?
A: Activity [11]: is not a substrate [-]; Activity [12]: substrate [+]

B1: Solute carrier organic anion transporter family member 2B1 (Homo sapiens) (protein)
chain: MGPRIGPAGEVPQVPDKETKATMGTENTPGGKASPDPQDVRPSVFHNIKLFVLCHSLLQLAQLMISGYLKSSISTVEKRFGLSSQTSGLLASFNEVGNTALIVFVSYFGSRVHRPRMIGYGAILVALAGLLMTLPHFISEPYRYDNTSPEDMPQDFKASLCLPTTSAPASAPSNGNCSSYTETQHLSVVGIMFVAQTLLGVGGVPIQPFGISYIDDFAHNSNSPLYLGILFAVTMMGPGLAFGLGSLMLRLYVDINQMPEGGISLTIKDPRWVGAWWLGFLIAAGAVALAAIPYFFFPKEMPKEKRELQFRRKVLAVTDSPARKGKDSPSKQSPGESTKKQDGLVQIAPNLTVIQFIKVFPRVLLQTLRHPIFLLVVLSQVCLSSMAAGMATFLPKFLERQFSITASYANLLIGCLSFPSVIVGIVVGGVLVKRLHLGPVGCGALCLLGMLLCLFFSLPLFFIGCSSHQIAGITHQTSAHPGLELSPSCMEACSCPLDGFNPVCDPSTRVEYITPCHAGCSSWVVQDALDNSQVFYTNCSCVVEGNPVLAGSCDSTCSHLVVPFLLLVSLGSALACLTHTPSFMLILRGVKKEDKTLAVGIQFMFLRILAWMPSPVIHGSAIDTTCVHWALSCGRRAVCRYYNNDLLRNRFIGLQFFFKTGSVICFALVLAVLRQQDKEARTKESRSSPAVEQQLLVSGPGKKPEDSRV
Q: For B1, which Km [13] is on record?
A: 8.09 µM

Q: What about the Km [14] of the same molecule?
A: 2250 µM

Q: And the Km [15]?
A: 13.1 µM
